# Screens from PubChem.
# Sampled rows, rich in hits. Any-hit rate of the full collection: about 1.9%.
# CSN deneddyl inh – blocks human CSN-mediated cullin deneddylation; inhibition, % at 12.5 µM; 0.38% of 360,000 active; Purified CSN, SCF-Nedd8-OG deneddylation, fluorescence polarization; AID 651999;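 active = pattern-corrected inhibition above about 35%, with an unprinted fluorescence ratio check between 0.5 and 1.5, limit read from the data, passing the limit was not always enough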;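 note: 0% = enzyme with substrate and 100% = substrate without enzyme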
#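 Detection – fluorescence polarization · System – HEK293T-derived human Csn5 enzyme · Controls – substrate-only high control, full reaction low control · Timing – 90 min, room temperature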
# STEP inh – inhibitors of human striatal-enriched phosphatase STEP; P54829; inhibition, % at 20 µM; 0.25% of 360,000 active; recombinant STEP, OMFP fluorogenic substrate, fluorescence;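 active = inhibition at 20 µM, scaled per plate between control wells, above about 37%, limit read from the data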;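 note: 0% = DMSO with enzyme and substrate and 100% = substrate only without enzyme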
#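 Test system: STEP tyrosine phosphatase / Reagent: OMFP at 25 µM / Doses: 20 µM, 1% DMSO / Read-out: percent inhibition scaled to no-enzyme and uninhibited-enzyme controls, plate-pattern corrected / Detection: FITC-channel fluorescence of OMFP product / Medium: Bis-Tris buffer pH 6.0, 2.5 mM DTT, 0.005% Tween 20 / Schedule: 20 min at room temperature, dark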
# Scp-1 inhibitor – inhibitors of human Scp-1 phosphatase. AID 493091. inhibition, % at 20 µM. Recombinant Scp1, phosphopeptide, malachite green phosphate absorbance. 0.88% of 340,000 active;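 active = inhibition above about 50% at 20 µM, limit read from the data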;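 note: plate controls were DMSO wells with enzyme for no effect and wells lacking enzyme for full effect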
# Target sequence (Q9GZU7 76-261 limits assumed): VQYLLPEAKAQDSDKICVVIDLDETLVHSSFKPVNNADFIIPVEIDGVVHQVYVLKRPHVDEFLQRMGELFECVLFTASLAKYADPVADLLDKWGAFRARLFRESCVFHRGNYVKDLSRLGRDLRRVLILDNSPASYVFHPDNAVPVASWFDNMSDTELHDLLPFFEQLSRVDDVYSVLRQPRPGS
#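 Material: truncated SCP-1 phosphatase (76-261aa) / Buffer or medium: 50 mM Tris acetate pH 5.5, 0.005% Tween-20, 10 mM MgCl2 / Compound dosing: one concentration, 20 µM, with 1.0% DMSO / Incubation: 45 min room-temperature reaction, 5 min colour, 30 min stabiliser / Detection: colorimetric free-phosphate detection, absorbance 630 nm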
# LMPTP block – LMPTP (human) inhibition. P24666. recombinant LMPTP-A, OMFP fluorogenic substrate, fluorescence intensity. inhibition, % at 20 µM. 0.22% of 360,000 active;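 active = compounds that cut the enzyme signal by at least half of the control window in the single-dose screen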;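 note: plate controls were DMSO wells with enzyme plus substrate for no effect and substrate without enzyme for full effect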
# Target sequence (P24666 whole entry, looked up): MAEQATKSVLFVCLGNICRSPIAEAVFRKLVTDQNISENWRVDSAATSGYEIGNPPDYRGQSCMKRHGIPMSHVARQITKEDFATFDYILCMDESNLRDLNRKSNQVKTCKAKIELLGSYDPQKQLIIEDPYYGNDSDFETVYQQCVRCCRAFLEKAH
#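 Buffer or medium: Bis-Tris pH 6.0, DTT, detergent; Assay system: LMPTP-A enzyme; Quantity: 0.625 nM enzyme; Detection: endpoint fluorescence intensity; Times: 50 min dark incubation at room temperature; Controls: substrate-only low control, DMSO enzyme-plus-substrate high control; Doses: single 20 µM dose; Read-out: percent inhibition versus substrate-only and uninhibited controls; Reagent: 400 µM OMFP.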
# SUMO1-SIM PPI – modulators of human SUMO1-mediated protein-protein interactions; P63165; SUMO1 binding to a labelled peptide, TR-FRET, 1 h; inhibition, % at 20 µM; 0.33% of 360,000 active; in the data active = inhibition above about 37%
# Target sequence (P63165 whole entry, looked up): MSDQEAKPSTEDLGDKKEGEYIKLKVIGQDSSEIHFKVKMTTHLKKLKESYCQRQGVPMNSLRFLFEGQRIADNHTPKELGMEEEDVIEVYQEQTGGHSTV
# DNMT1 block – inhibitors of human DNMT1 | DNMT1 molecular beacon, Hinp1I cleavage, fluorescence | inhibition (reported as % activation of signal), % at 10 µM | 0.83% of 360,000 active
# CSN5 deneddyl – Csn5 (human) deneddylation inhibition, single-concentration validation | shares compounds with CSN deneddyl inh | Csn5 deneddylation of SCF-Nedd8OG, fluorescence polarization, 90 min | inhibition, % at 16.6 µM | 62% of 540 active | AID 720654;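 note: 0% = DMSO with enzyme and 100% = no enzyme wells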
# MMP2 cntr CSN – counter-screen for CSN deneddylation inhibitors: human MMP-2 inhibition; AID 720655; shares compounds with CSN deneddyl inh; 33% of 540 active; inhibition, % at 16.6 µM; recombinant MMP-2, FRET substrate fluorescence, 60 min;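 active = corrected plate-normalized z-score of 5 or more, or -5 or less, or inhibition of 15% or more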;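 note: plate controls were DMSO wells with enzyme for no effect and buffer wells lacking MMP-2 for full effect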
# Thrombin cntr – blocks bovine thrombin in a CSN deneddylation counter-screen. shares compounds with CSN deneddyl inh. bovine thrombin cleavage of Ub4-pepOG, fluorescence polarization. inhibition, % at 16.6 µM. 49% of 540 active;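 active = inhibition at or above a set limit, with a fluorescence interference ratio between 0.5 and a set maximum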
# Starred values were filed as active, the others as inactive; · = not tested or not shown; + = active, no number. Cut-off read from the data, not from the text of the source, unless noted: active = inhibition above about 50%; inactive = the rest.
SMILES,CSN deneddyl inh,STEP inh,Scp-1 inhibitor,LMPTP block,SUMO1-SIM PPI,DNMT1 block,CSN5 deneddyl,MMP2 cntr CSN,Thrombin cntr
COc1cc([N+](=O)[O-])cc(/C=C2/SC(=S)N(Cc3ccccc3)C2=O)c1O,40*,8,4,5,64*,-14,·,-1,44*
CSc1nc(NCC(C)O)c2c3c(sc2n1)CN(C)CC3 (stereo not drawn),-2,1,14,1,1,-1,·,·,·
CCn1cc(C(=O)NCC(C)C)c(=O)c2cc(F)c(N3CCN(C(=O)c4ccco4)CC3)cc21,3,-2,2,1,9,0,·,·,·
Cc1c(N2C(=O)/C(=C/c3ccc(N(C)C)cc3)N(C)C2=S)c(=O)n(-c2ccccc2)n1C,61*,8,-4,18,-111,-14,37,-4,74*
N#C/C(=C/c1ccc(N2CCOCC2)o1)c1ccc(Br)cc1,80*,-4,-6,2,-40,-6,+,-37*,-51
Cc1cc(C)nc(NN2C(=O)/C(=C/c3ccc(O)cc3)SC2=S)n1,92*,7,15,1,-46,3,46,-13,83*
C/C(=N/Nc1ccc([N+](=O)[O-])cc1)c1c[nH]c2ccccc12,43*,-2,-5,11,-39,-17,69*,3,22*
COc1cc(/C=C2\SC(=S)N(NC(=O)c3ccccc3O)C2=O)ccc1O,50*,-4,-22,2,-3,-5,58*,-5,63*
c1ccc(CNc2ncnc3ccccc23)cc1,-5,-2,-5,13,-4,-1,·,·,·
COC1C(CO)OC(n2c3c(Cl)cccc3c3c4c(c5c6cccc(Cl)c6[nH]c5c32)C(=O)NC4=O)C(O)C1O (stereo not drawn),80*,-5,5,-1,-9,13,197*,-19,5
COc1cccc2cc(C(=O)NCc3ccco3)c(=O)oc12,-18,-1,-3,-2,-16,-1,·,·,·
CCc1ccc(N(CC(=O)N2CCCC2)S(C)(=O)=O)cc1,-5,1,·,1,-4,-1,·,·,·
CC(C)(C)C(=O)Nc1ccccc1C(=O)NCCC(=O)Nc1ccccc1,0,-4,3,0,-6,1,·,·,·
Cc1[nH]c2ccccc2c1/C=N/NC(=O)c1cccc([N+](=O)[O-])c1,-4,0,-1,1,-17,-6,·,·,·
COc1ccc(C2C(C)C(=O)C(C)C(c3ccc(OC)cc3)N2N=O)cc1 (stereo not drawn),-1,1,-8,-2,-4,14,·,·,·
O=C1CCC(=O)N1c1ccc(-c2nc3sc4c(c3c(=O)o2)CCC4)cc1,1,0,7,-1,-12,2,·,·,·
CCCC1Oc2ccccc2C(=O)N(CC(=O)c2ccc3c(c2)OCCO3)C1=O (stereo not drawn),2,1,-16,4,1,-2,·,·,·
O=[N+]([O-])c1ccc(N2N=C(c3ccco3)CC2c2ccccc2)cc1 (stereo not drawn),42*,4,-7,4,-39,-7,83*,-3,36*
COc1ccccc1N1CCN(C(=S)Nc2ccccc2)CC1,3,-3,-6,-1,3,1,·,·,·
NC(=NCc1ccco1)NC(=O)c1ccc(Cl)cc1,3,-2,-7,1,-3,2,·,·,·
CC1(C)CN(c2ccsc2C(=O)O)C1=O,-4,0,-3,5,-2,6,·,·,·
COc1cc(N=Nc2cccc(S(N)(=O)=O)c2)c2ccccc2c1N,46*,4,15,9,-34,-14,82*,15,26*
CCOc1ccc(C(=O)N/N=C/c2ccc(-c3ccc(S(=O)(=O)Nc4ncccn4)cc3)o2)cc1,7,1,-3,2,19,4,·,·,·
CN(C)c1ccc(/C=C2\SC(N3CCCCC3)=NC2=O)cc1,84*,6,-1,3,-52,2,63*,2,78*
COc1ccccc1-n1cc([C@@H]2C[C@H]3CN(c4ccccc4)C(=O)[C@]34CCCN24)cn1,54*,-3,-6,3,-5,-5,69*,-3,37*
SMILES,CSN deneddyl inh,STEP inh,Scp-1 inhibitor,LMPTP block,SUMO1-SIM PPI,DNMT1 block,CSN5 deneddyl,MMP2 cntr CSN,Thrombin cntr
CSc1nc(SCC(=O)O)c2sc3nc(-c4ccccc4)c4c(c3c2n1)CCC4,64*,97*,60*,95*,101*,97*,23,30*,5
O=C(Cc1ccccc1[N+](=O)[O-])OCC(=O)c1ccccc1Br,0,-1,-1,0,-16,-2,·,·,·
O=C(N/N=C/c1c(O)ccc2ccccc12)c1ccc(Br)o1,37*,77*,99*,64*,27,41,66*,12,6
COc1ccc(NS(=O)(=O)c2cccc(C(=O)NCC3(N4CCOCC4)CCCCC3)c2)cc1,-4,3,-2,1,-4,-2,·,·,·
CCOC(=O)c1sc2nc3c(SCC(=O)O)cc(C(=O)c4cc(F)ccc4O)cn3c(=O)c2c1C,76*,15,42,32,30,35,22,34*,3
Cc1[nH]c2ccccc2c1/C=N/Nc1ccc([N+](=O)[O-])cc1,49*,2,1,8,-19,-24,75*,5,44*
Cc1c2cc[n+](CCN3CCCCC3)cc2c(C)c2c1[nH]c1ccc(O)cc12,100*,5,-10,48,92*,1,-31,93*,40*
CCC1=NN(C(=O)c2cccnc2)C(O)(C(F)(F)F)C1 (stereo not drawn),-8,-1,-7,-1,-2,1,·,·,·
Cc1cccc(NC(=O)CCc2c(C)nc3ncnn3c2C)n1,-2,4,-1,-3,1,2,·,·,·
O=C(N/N=C/c1ccccn1)c1cc(-c2ccc3ccccc3c2)n[nH]1,41*,7,4,10,6,-11,·,20*,17*
CC(C)(C)c1ccc(Cn2c(=N)n(CC(O)c3ccco3)c3ccccc32)cc1 (stereo not drawn),68*,3,-4,1,0,4,92*,-6,2
